# In the library only some 3.7% were active in any assay of this set; here they are far more common.
# NPY-Y1 PAM-ag – potentiators or agonists of human neuropeptide Y receptor Y1 | P25929 | NPY-Y1 expressing cells, potentiator/agonist activation | activation, % at 3.6 µM | 0.37% of 220,000 active | AID 1304; in the data active = activation above about 33%, passing the limit was not always enough;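 note: cells stimulated with NPY at EC10 then isoproterenol at EC100; 0% = low agonist plus stimulus and 100% = saturating agonist plus stimulus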
# Target sequence (P25929 whole entry, looked up): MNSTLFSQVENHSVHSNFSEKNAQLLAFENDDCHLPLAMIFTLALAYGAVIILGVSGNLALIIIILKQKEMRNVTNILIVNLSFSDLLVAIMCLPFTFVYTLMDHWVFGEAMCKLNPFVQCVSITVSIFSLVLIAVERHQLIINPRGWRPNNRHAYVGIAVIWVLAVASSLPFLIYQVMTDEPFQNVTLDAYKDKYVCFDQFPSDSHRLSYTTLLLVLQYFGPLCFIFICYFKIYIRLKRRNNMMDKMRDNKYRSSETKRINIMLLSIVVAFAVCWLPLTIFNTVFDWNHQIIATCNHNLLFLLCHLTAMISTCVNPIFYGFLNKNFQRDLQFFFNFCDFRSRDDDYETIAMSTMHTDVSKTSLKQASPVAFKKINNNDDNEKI
# NPY Y1 blocker – antagonists of human neuropeptide Y receptor Y1; inhibition, % at 3.6 µM; HEK293-CNG Y1 cells, membrane potential fluorescence; NPY at EC95, then isoproterenol; AID 1040; 1% of 200,000 active;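 active = inhibition above the campaign mean inhibition of all tested compounds plus 3 SD, cut at about 20% in these data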;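 note: 0% = DMSO wells given NPY plus isoproterenol and 100% = isoproterenol alone without NPY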
#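 Material: HEK293 cells co-expressing NPY Y1 receptor and cyclic-nucleotide gated channel. Timing: compound incubation 1 h at room temperature, readout 45 min post-stimulation. Signal: fluorescence, membrane potential probe.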
# Furin inh – human furin inhibition; purified furin, fluorogenic substrate cleavage; inhibition, % at 20 µM or 30 µM; 0.061% of 220,000 active; AID 463115; in the data active = inhibition above about 25%
# KCC2 mod – KCC2 (human) Cl- transport modulation; 2.2% of 190,000 active; B-score of Tl+ flux slope (higher = more flux/activation; lower = inhibition) at 10 µM; KCC2 cells, thallium flux FluoZin-2 fluorescence; Q9H2X9;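 active = thallium flux slope and its plate-corrected score both differing from the plate sample mean at a set confidence after two filtering rounds, in either direction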;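 note: slope of fluorescence scaled to starting intensity during 10 to 20 s after thallium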
# NPY Y2 blocker – antagonists of human neuropeptide Y receptor Y2 | AID 793 | NPY-Y2 expressing cells, antagonist mode | inhibition, % at 2.7 µM | P49146 | 0.99% of 140,000 active; in the data active = inhibition above about 17%;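 note: 0% = vehicle with agonist challenge and 100% = reference antagonist with challenge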
# Target sequence (P49146 whole entry, looked up): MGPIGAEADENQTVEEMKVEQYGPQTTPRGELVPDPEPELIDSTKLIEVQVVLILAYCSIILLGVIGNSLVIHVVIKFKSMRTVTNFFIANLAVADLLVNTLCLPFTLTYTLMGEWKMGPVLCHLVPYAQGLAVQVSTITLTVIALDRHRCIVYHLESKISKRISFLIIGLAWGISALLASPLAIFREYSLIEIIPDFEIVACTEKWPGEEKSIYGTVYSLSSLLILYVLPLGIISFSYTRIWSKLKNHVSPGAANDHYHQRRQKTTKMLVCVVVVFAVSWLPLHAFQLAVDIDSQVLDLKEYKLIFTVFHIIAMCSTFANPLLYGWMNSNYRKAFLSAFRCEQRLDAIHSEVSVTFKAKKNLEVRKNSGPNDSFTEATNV
# NPY-Y2 PAM-ag – potentiators or agonists of human neuropeptide Y receptor Y2; P49146; cells expressing NPY-Y2, potentiator/agonist read-out; activation, % at 3.6 µM; 0.45% of 220,000 active; in the data active = activation above about 27%;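 note: cells stimulated with NPY near EC25 plus isoproterenol at EC100; 0% = vehicle plus submaximal agonist and 100% = vehicle plus saturating agonist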
# KCC2 secondary – confirmation of human KCC2 transport modulators. shares compounds with KCC2 mod. HEK293-KCC2, thallium flux, FluoZin2 fluorescence; hits give high values. normalised thallium flux (F/F0 slope) at 10 µM. 15% of 3,700 active;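 active = thallium flux slope above the same plate's solvent-only control mean plus 3 SD; inconclusive = the two replicate wells disagree; inactive = no significant difference from solvent-only control wells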
# KCC2 bumet counter – thallium flux persisting under bumetanide in KCC2 cells, counter-screen secondary assay; shares compounds with KCC2 mod; HEK293-KCC2 + bumetanide/ouabain, thallium flux FluoZin2; hits give high values; normalized thallium flux at 10 µM; 49% of 3,700 active; AID 1714;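 active = thallium entry rate above the same plate's blocked-transporter control wells by more than 3 SD; inconclusive = the two repeat wells disagree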;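 note: raw slope of fluorescence over initial fluorescence between 10 and 20 s after thallium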
# KCC2 secondary2 – confirmation of human KCC2 transport modulators. shares compounds with KCC2 mod. HEK293-KCC2, thallium flux FluoZin2 fluorescence; actives lie on both sides; F/F0 rise rate, 10–20 s post-thallium. normalized thallium flux at 10 µM. 23% of 3,700 active;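 active = thallium flux slope more than 3 SD above or below the plate's solvent-only control mean, mostly below; inconclusive = the two repeat wells disagreed; inactive = no significant shift from solvent-only controls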;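 note: raw slope with 0.1% DMSO as baseline and bumetanide as block control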
# HEK counter1 – acts in parental HEK cells, KCC2 counter-screen; HEK293 parental cells, thallium flux FluoZin2, ouabain; baseline-ratio fluorescence slope, 10–20 s after thallium; thallium flux rate (normalised fluorescence) at 10 µM; 46% of 3,700 active; shares compounds with KCC2 mod;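 active = thallium flux rate significantly above the same plate's solvent-only control wells, beyond their mean plus 3 SD; inconclusive = the two replicate wells gave conflicting results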
# KCC2 retest ouab – modulates human KCC2 on retest with ouabain. HEK293-KCC2, thallium flux FluoZin2 fluorescence; bidirectional: low = inhibitor, high = activator. raw Tl+ flux slope (below DMSO = inhibition, above = activation) at 10 µM. 48% of 3,700 active. shares compounds with KCC2 mod. AID 1717;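 active = thallium flux slope beyond 3 SD from same-plate DMSO control mean in most replicates, usually higher, sometimes lower; inconclusive = repeat tests gave conflicting results; inactive = no significant difference from controls in most replicates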;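 note: slope of initial-normalized fluorescence between seconds 10 and 20 after thallium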
# HEK counter2 – counter-screen for KCC2 modulators: effect in parental HEK293 cells; shares compounds with KCC2 mod; thallium flux slope at 10 µM; thallium flux FluoZin-2 fluorescence slope; 33% of 3,700 active;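 active = thallium flux slope above the same plate's solvent-control mean plus 3 SD in both duplicate wells; inconclusive = duplicate wells that disagreed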;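 note: run without ouabain in cells lacking the KCC2 cotransporter; slope of fluorescence scaled to its starting value between 10 and 20 s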
# Active calls of the source: *; ? = inconclusive; . = no result given.
SMILES,NPY-Y1 PAM-ag,NPY Y1 blocker,Furin inh,KCC2 mod,NPY Y2 blocker,NPY-Y2 PAM-ag,KCC2 secondary,KCC2 bumet counter,KCC2 secondary2,HEK counter1,KCC2 retest ouab,HEK counter2
O=C(Nc1ccc(Oc2ccccc2)cc1)C1CC1,4.5,-5.6,-26.1,.,.,7.4,.,.,.,.,.,.
Cc1ccc(S(=O)(=O)Oc2ccc(C3C4=C(CCCC4=O)N(CCC(=O)O)C4=C3C(=O)CCC4)cc2Cl)cc1,-10.5,-2.9,-36.9,-0.518,1.3,-0.4,.,.,.,.,.,.
Cc1ccccc1C(=O)/C=C1/SCC(=O)N1C,-1.4,0.4,-7.7,0.303,.,10.5,.,.,.,.,.,.
COc1cc2oc(=O)ccc2c(OC)c1CC(O)C(C)(C)O (stereo unspecified),.,.,-27.0,-0.123,.,.,.,.,.,.,.,.
Cc1[nH]c(=S)sc1Cc1ccc(Cl)c(Cl)c1,-32.4,14.3,-11.7,48.6*,13.0,-20.0,?,0.0844*,?,0.0365*,0.0483*,0.0149*
CCn1c(SCC(=O)N2CCN(c3ccc(F)cc3)CC2)nnc1-c1ccncc1,-4.9,0.2,-19.9,.,-0.9,4.7,.,.,.,.,.,.
O=C(COC(=O)C1=COCCO1)NCc1ccc(Cl)cc1,18.6,5.2,-10.7,.,.,4.3,.,.,.,.,.,.
Cc1ccc(N=Nc2ccc(O)c3ncccc23)cc1C,0.2,-7.0,-14.4,8.21*,.,-9.2,0.00781,0.00773*,0.0324,0.0138*,0.0227,?
CC1(C)Cc2cccc(OCC(=O)OCC(=O)Nc3cccc(S(N)(=O)=O)c3)c2O1,10.5,.,-18.7,-0.0983,.,7.2,.,.,.,.,.,.
CC(=O)N(C)c1nc(N)n(-c2ccccc2)n1,15.1,6.3,-23.6,1.68,.,-4.6,.,.,.,.,.,.
Cc1ccc(NC(=O)COC(=O)/C=C/c2ccccc2)cc1S(=O)(=O)N1CCOCC1,-15.0,-0.9,-12.1,-4.07*,.,-4.8,?,0.00437,0.0208*,?,0.0116*,0.00906
c1ccc(CCc2nn3c(Cc4ccccc4)nnc3s2)cc1,-13.0,3.2,-15.2,-2.72*,3.5,-4.9,0.00728,0.00624,0.0319,0.00654,0.0177*,0.0106
Cc1cc(Br)ccc1OCC(=O)NNC(=O)c1cnccn1,6.5,0.6,-16.3,8.78*,0.6,9.5,0.017,0.027*,?,0.0222*,0.0281*,0.0236*
Oc1c(Cl)cc(Cl)c2cccnc12,-10.7,8.8,-20.2,87.5*,.,-14.2,0.0194*,0.119*,0.0472*,0.098*,0.0956*,0.0318*
CCCc1cc(=O)[nH]c(Nc2ccc3c(c2)OCCO3)n1,3.1,-4.3,-20.1,0.25,.,-0.2,.,.,.,.,.,.
COc1cc2c(cc1OC)C(c1cccs1)CC(=O)N2 (stereo unspecified),-5.4,-4.0,-14.0,.,3.5,5.5,0.00629,0.00473,0.0289,0.00807,0.0192,0.0113
CS(=O)(=O)N1CCN(c2ccccc2NC(=O)c2ccc(-c3ccc(Cl)cc3Cl)o2)CC1,-3.9,14.1,-25.4,-0.65,3.2,-21.1,.,.,.,.,.,.
COC(=O)c1ccccc1NC(=S)N1CCN(c2ccc(OC)cc2)CC1,-11.5,7.7,-14.5,-0.154,.,10.5,.,.,.,.,.,.
O=C(NCC1CCCO1)c1onc(CSc2ccccc2)c1C(=O)O (stereo unspecified),15.3,3.9,-23.7,-0.00188,1.9,-11.4,.,.,.,.,.,.
CCCCCC(=O)Nc1ccccc1N1CCOCC1,2.9,-2.9,-15.9,-0.245,0.1,-2.5,.,.,.,.,.,.
CCOC(=O)C1CCN(C(=O)c2cccnc2Cl)CC1,34.5,-1.6,-24.1,0.772,-1.9,-1.6,.,.,.,.,.,.
CC1=NN(c2ccccc2)C(=O)C1N=Nc1ccccc1 (stereo unspecified),-17.9,6.5,-16.8,2.93,4.3,9.1,.,.,.,.,.,.
CCn1c(SCc2nc(-c3ccccc3)no2)nnc1-c1cccs1,-1.3,1.2,-6.4,.,6.0,-11.5,0.00836,0.00449,0.0308,0.00699,0.0158*,?
O=C(N/N=C/c1ccc(Br)s1)c1ccco1,8.1,.,1.0,7.05*,.,-9.2,0.0106,0.0108*,0.0354,0.0163*,0.0239,0.0132*
COc1cccc(C(=O)Nc2nnc(-c3ccc(F)cc3)o2)c1,.,.,-33.6,14.7*,.,.,0.00955*,0.0498*,0.0473*,0.0345*,0.0474*,0.0231*
SMILES,NPY-Y1 PAM-ag,NPY Y1 blocker,Furin inh,KCC2 mod,NPY Y2 blocker,NPY-Y2 PAM-ag,KCC2 secondary,KCC2 bumet counter,KCC2 secondary2,HEK counter1,KCC2 retest ouab,HEK counter2
CC1(C)NC(=O)N(CCOCCOc2c(Cl)cc(Cl)cc2Cl)C1=O,-4.1,6.1,-9.3,.,4.0,-0.9,.,.,.,.,.,.
O=S(=O)(Nc1ncnc2sc3c(c12)CCC3)c1ccc2ccccc2c1,-18.7,2.7,-14.8,-3.1*,3.8,-12.0,0.00764,0.00562*,0.0287,0.0076,0.0164,0.0102
O=c1c2c(-c3cccs3)csc2ncn1-c1ccc(Br)cc1,1.0,0.3,-7.9,-0.857,5.3,-32.6,.,.,.,.,.,.
CCn1c(C)c(CS(=O)(=O)c2ccccc2)[nH]c1=O,1.6,6.8,-22.5,0.567,.,-1.5,.,.,.,.,.,.
Cc1nc(C(=O)NNC(=O)c2ccc(Cl)cc2)c(C(F)(F)F)o1,-3.1,.,-19.0,16.7*,.,5.9,0.00554,0.0299*,0.0391*,0.0242*,0.0351*,0.0195*
O=C(CSc1ccc(-c2ccccc2)nn1)c1ccccc1,-2.2,1.3,-16.1,-4.08*,1.6,11.8,0.00534,?,0.0215*,0.00856,?,0.0113
CCn1c(SCC(=O)N2CCN(c3ccccc3)CC2)nc2c(c1=O)SC(C)C2 (stereo unspecified),-16.5,4.5,-7.3,-3.1*,3.5,-17.5,0.00494,0.00406,?,0.00506*,0.0138*,0.00836*
CCOC(=O)c1sc(NC(=O)C(C)Sc2nnc(N)s2)nc1C (stereo unspecified),15.3,-0.1,-27.7,-0.578,.,3.2,.,.,.,.,.,.
